From paper PMC9064241 (RSC Advances, 2019)

Assays:
human FFA4 [1] = target: T1, human FFA4 (Homo sapiens, UniProt Q5NUL3); test: DMR agonist assay in CHO-FFA4 cells; assay type: cell-based; details: for DMR response in CHO-FFA4 cells: 100 μM ALA, 12.5 μM GW9508, 10 μM TAK875 (Fig. 2A); for EC50: CHO-FFA4 cell, EC50, NPs-derived FFA4 agonists, DMR, CHO-FFA4 cells; for Selectivity between FFA4 and FFA1: comparison of DMR activity in CHO-FFA4 and CHO-FFA1 cells; for DMR response relative to the TUG891-induced response: screening of 140 natural compounds in CHO-FFA4 cells, of the TUG891-induced response (∼80 pm)
T1 sequence (Q5NUL3 1-361): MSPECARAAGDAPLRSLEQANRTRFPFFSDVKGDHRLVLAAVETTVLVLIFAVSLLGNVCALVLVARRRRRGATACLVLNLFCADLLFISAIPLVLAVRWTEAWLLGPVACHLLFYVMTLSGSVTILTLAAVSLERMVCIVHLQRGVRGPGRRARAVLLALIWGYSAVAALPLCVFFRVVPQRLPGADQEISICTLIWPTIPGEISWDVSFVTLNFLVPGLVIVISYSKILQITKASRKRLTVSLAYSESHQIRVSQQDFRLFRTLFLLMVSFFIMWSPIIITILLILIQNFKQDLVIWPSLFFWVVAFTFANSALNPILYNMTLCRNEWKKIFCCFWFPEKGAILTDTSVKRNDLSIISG

human FFA1 [2] = target: T2, human FFA1 (Homo sapiens, UniProt O14842); test: DMR agonist assay in CHO-FFA1 cells; assay type: cell-based; details: for EC50: CHO-FFA1 cell, EC50, NPs-derived FFA4 agonists
T2 sequence (O14842 whole entry): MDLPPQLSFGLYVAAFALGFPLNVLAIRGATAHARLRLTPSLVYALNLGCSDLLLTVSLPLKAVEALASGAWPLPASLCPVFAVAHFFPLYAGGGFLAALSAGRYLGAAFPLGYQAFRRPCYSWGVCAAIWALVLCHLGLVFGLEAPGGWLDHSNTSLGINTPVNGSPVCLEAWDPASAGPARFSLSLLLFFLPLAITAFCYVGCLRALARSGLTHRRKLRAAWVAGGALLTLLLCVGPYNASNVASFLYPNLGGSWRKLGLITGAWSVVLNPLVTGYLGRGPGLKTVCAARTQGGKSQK

human FFA1 [3] = target: T2, human FFA1; test: DMR desensitization assay in CHO-FFA1 cells; assay type: cell-based; details: CHO-FFA1 cell Desensitization IC50, IC50 to desensitize the DMR of 1 μM GW9508 in CHO-FFA1 cells
HT29 cells [4] = test: DMR desensitization assay in HT29 cells; assay type: cell-based; details: Homo sapiens, HT-29, read-out: HT 29 cell Desensitization IC50
CHO-K1 cells = test: DMR agonist assay in parental CHO-K1 cells; assay type: cell-based, Chinese hamster
Summary of the method: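 Parental CHO-K1 cells were grown in Ham's F12K with 10% FBS, then seeded on biosensor microplates overnight to a confluent monolayer. Cells were washed twice and held 1–2 h in HBSS, 10 mM HEPES, pH 7.2, 0.1% BSA. After a 2 min baseline, the test compound, diluted in the same buffer, was added. Label-free DMR was recorded for 1 h.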

human FFA4 [5] = target: T1, human FFA4; test: DMR desensitization assay in CHO-FFA4 cells; assay type: cell-based
HT29 cells [6] = test: DMR agonist assay in HT29 cells; assay type: cell-based, Human; details: for EC50: Homo sapiens, HT-29, read-out: HT29 cell, EC50, NPs-derived FFA4 agonists, DMR, HT29 cells
FFA4 = details: read-out: EC50 as natural FFA4 agonist; literature retrieval; cited from earlier work
human FFA4 [7] = target: T1, human FFA4; test: FLIPR calcium flux assay in CHO-FFA4 cells; assay type: cell-based; details: acetylshikonin 100 μM, TUG891 15 μM

O=C(O)CCc1ccc(NCc2cccc(Oc3ccccc3)c2)cc1 [GW9508]
DMR response in CHO-FFA4 cells (human FFA4 [1]): minor response
Agonist efficacy in CHO-FFA1 cells compared with ALA (human FFA1 [2]): partial agonism
IC50 (human FFA1 [3]): 0.14 ± 0.01 µM
IC50 (HT29 cells [4]): 12 ± 2.12 µM
DMR response in parental CHO-K1 cells (CHO-K1 cells): negligible DMR response

Cc1cc(OCCCS(C)(=O)=O)cc(C)c1-c1cccc(COc2ccc3c(c2)OC[C@H]3CC(=O)O)c1 [TAK875]
DMR response in CHO-FFA4 cells (human FFA4 [1]): did not induce any response
IC50 (human FFA4 [5]): > 20 µM
DMR response in HT29 cells (HT29 cells [6]; TAK875 at 10 μM, MEDICA16): did not induce an observable signal
IC50 (HT29 cells [4]): > 20 µM
DMR response in parental CHO-K1 cells (CHO-K1 cells): negligible DMR response

Cc1ccc(-c2ccc(F)cc2COc2ccc(CCC(=O)O)cc2)cc1 [TUG891]
IC50 (HT29 cells [4]): 0.48 ± 0.12 µM
DMR response in parental CHO-K1 cells (CHO-K1 cells): neither GSK137647A (Fig. 2F) nor TUG891 (data not shown) produced detectable DMR events

CC(C)=CCC/C(C)=C/CC/C(C)=C/Cc1c(O)cc(C)c(C(=O)O)c1O [grifolic acid]
EC50 (FFA4): > 30 µM

CC(=O)O[C@H](CC=C(C)C)C1=CC(=O)c2c(O)ccc(O)c2C1=O [Acetylshikonin, acetylshikonin]
EC50 (human FFA4 [1]): 10.2 ± 2.95 µM
Selectivity between FFA4 and FFA1 (human FFA4 [1]): non-selective
DMR response relative to the TUG891-induced response (human FFA4 [1]): greater than 30%
EC50 (human FFA1 [2]): 6.17 ± 2.81 µM
EC50 (HT29 cells [6]): 2.82 ± 0.39 µM
Ca2+ response in CHO-FFA4 cells (human FFA4 [7]): produced a Ca^2+ response

Cc1cc(O)c2c(c1)C(=O)c1cc(O)cc(O)c1C2=O [Emodin, emodin]
EC50 (human FFA4 [1]): 38.2 ± 5.02 µM
Selectivity between FFA4 and FFA1 (human FFA4 [1]): selectivity on FFA4
DMR response relative to the TUG891-induced response (human FFA4 [1]): greater than 30%
EC50 (human FFA1 [2]): > 100 µM
EC50 (HT29 cells [6]): ~39 µM

CCCCCCCCCCCCCC[C@@H](O)[C@@H](O)[C@@H](N)CO [phytosphingosine]
EC50 (FFA4): 33.4 µM
